Converted amounts (≈) assume the structure as drawn. “And” between values parts separate entries of the source, which are not always exact repeats. Equal values may be shown once.
Legend:
[1] = Lipophilicity log P of the compound; assay type: physicochemical; conditions: octanol/water
How it was run: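 Calculated rather than measured, alongside the B3LYP/6-311++G(d,p) dipole moment.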

[2] = Cytotoxicity against BALB/c mouse splenocytes assessed as reduction in cell viability incubated for 24 hrs by beta-radiation counting based [3H]-thymidine incorporation assay; parameters: species or system Splenocyte
How it was run: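 BALB/c mouse splenocytes seeded at 6 × 10^5 cells/well in RPMI-1640 with 10% FBS and gentamycin; compound added in DMSO at six concentrations (1, 5, 10, 25, 50, 100) in triplicate; 24 h at 37 °C, 5% CO2; then 3H-thymidine pulse and beta counting. Viability as % incorporation versus solvent-only cells; saponin positive control; highest non-toxic concentration estimated.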

[3] = system: Aedes aegypti; test: Larvicidal activity against Aedes aegypti L4 stage larvae assessed as induction of larval mortality incubated for 48 hrs; assay type: functional; conditions: for LC50: Aedes aegypti, 48 h
How it was run: (§1)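 Adapted WHO larval test. Compound solubilized with Tween 80 co-solvent in distilled water as stock, then diluted. Fourth-instar A. aegypti larvae, 20 per beaker, in 20 mL test solution; four replicates per concentration, plus a compound-free negative control. Mortality scored after 48 h at 28 ± 2 °C, 70 ± 10 relative humidity (dead = no response to stimulus or failure to surface). LC50 from probit analysis.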

[4] = system: Aedes aegypti; test: Larvicidal activity against Aedes aegypti; assay type: functional; how it was run: as §1
[5] = target: T1, Sterol carrier protein 2 (Aedes aegypti) (UniProt Q86PR3); test: (§2) Inhibition of NBD-cholesterol binding to recombinant Aedes aegypti SCP-2 protein by fluorescence based assay
T1 sequence (whole entry): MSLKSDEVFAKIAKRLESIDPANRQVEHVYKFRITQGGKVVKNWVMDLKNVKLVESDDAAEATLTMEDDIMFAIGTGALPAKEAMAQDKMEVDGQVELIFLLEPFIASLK
How it was run: (§3)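 Competition assay with purified recombinant AeSCP-2, NBD-cholesterol and compound at increasing concentrations, read as fluorescence intensity. Separate NBD-cholesterol plus compound wells served as background where the compound interfered with fluorescence. Net signal is NBD-cholesterol/SCP-2/compound fluorescence minus that background, plotted as dose-response.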

[6] = target: T2, Sterol carrier protein 2 (Aedes aegypti, UniProt Q86PR3); test: as §2; how it was run: as §3
T2 sequence (Q86PR3 whole entry): T1 sequence (whole entry)

SMILES | logP [1] | MNTC at 24 h [2] [µM] | log(1/LC50) [3] | LC50 [3] | LC50 [4] [µg/mL] | inhibition [5] | EC50 [6] [µM]
NC(=S)N/N=C/c1ccc(Cl)cc1 | 2.63 | 23.3 | 3.873 | 28.8 µg/mL and 135 µM | – | – | –
NC(=S)N/N=C/COc1ccccc1 | 2.01 | 119 | 3.268 | 113 µg/mL and 538 µM | – | – | –
NC(=O)N/N=C/c1ccc(F)cc1 | – | > 55.1 | – | > 200 µg/mL and > 1.1 mM | – | – | –
NC(=S)N/N=C/COc1cccc(Cl)c1Cl | 3.3 | 17.9 | 4.154 | 19.5 µg/mL and 70.1 µM | – | – | –
CC(C)CNC(=O)/C=C/C=C/CC/C=C/c1ccc2c(c1)OCO2 [RETROFRACTAMIDE A] | – | – | – | – | 0.04 (≈ 0.122 µM) | – | –
CCCCC/C=C/C=C/C(=O)NCC(C)C [PELLITORIN] | – | – | – | – | 0.92 (≈ 4.12 µM) | – | –
CC(C)CNC(=O)/C=C/C=C/CCCCCC/C=C/c1ccc2c(c1)OCO2 [GUINEENSINE] | – | – | – | – | 0.89 (≈ 2.32 µM) | – | –
NC(=S)N/N=C/c1ccc(O)cc1 | – | 5.12 | – | – | – | Dose-dependent effect | 5
N/C(S)=N/N=C/c1ccc(Cl)c(Cl)c1 | 3.27 | 20.2 | 4.157 | 17.3 µg/mL and 69.7 µM | – | – | –
NC(=S)N/N=C/c1ccc(Br)cc1 | 2.87 | < 3.87 | 3.91 | 31.7 µg/mL and 123 µM | – | – | –
NC(=O)N/N=C/c1ccc(Cl)c(Cl)c1 | – | > 431 | – | > 200 µg/mL and > 862 µM | – | – | –
NC(=S)N/N=C/COc1ccc(Cl)c(Cl)c1 | 3.3 | 89.8 | 4.68 | 5.8 µg/mL and 20.9 µM | – | – | –
NC(=S)N/N=C/COc1ccc(Br)cc1 | 2.9 | > 347 | 4.036 | 26.5 µg/mL and 92 µM | – | – | –
C/C(=N\NC(N)=S)C(C)Oc1ccc(Cl)c(Cl)c1 (stereo not drawn) | 4.87 | – | – | 3.95 µM | – | – | –
NC(=S)N/N=C/COc1cccc(Cl)c1 | 2.65 | 103 | 3.542 | 70 µg/mL and 287 µM | – | – | –
NC(=S)N/N=C/COc1ccc(Cl)cc1 | 2.65 | 103 | 4.046 | 21.9 µg/mL and 89.9 µM | – | – | –
NC(=S)N/N=C/c1ccc(F)cc1 | 2.18 | 25.4 | 3.507 | 61.3 µg/mL and 311 µM | – | – | –
NC(=S)N/N=C/C=C/c1ccccc1 | – | < 4.87 | 3.86 | 28.4 µg/mL and 138 µM | – | – | –
CC(C)CNC(=O)/C=C/C=C/CCCC/C=C/c1ccc2c(c1)OCO2 [RETROFRACTAMIDE B] | – | – | – | – | 0.1 (≈ 0.281 µM) | – | –
NC(=S)N/N=C/c1cccc(/C=N/NC(N)=S)c1 | – | – | – | > 200 µg/mL | – | – | –
COc1ccc(OC/C=N/NC(N)=S)cc1 | 2.09 | 20.9 | 3.298 | 120 µg/mL and 503 µM | – | Dose-dependent effect | 0.6
